Activity calls are given as the source filed them. The calls are words filed in the database; no cut-off is given here.
Key:
[1] = test system: HCC1806; test: Antiproliferative activity against ER, PR, HER2-deficient human HCC1806 cells as growth inhibition after 24 hrs by MTT assay; format: functional, cell-based; settings: HCC1806, 24 h
In short: (§1)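 Cells were seeded at 2x10^4/well and left to attach overnight. Compounds in DMSO were diluted in medium and applied for 24, 48, 72 or 96 h. Cells were then PBS-washed and given 0.5 mg/mL MTT (pH 7.4) at 37 °C for 4 h. Formazan was dissolved in acid isopropanol. IC50 came from dose-response curves by exponential decay fitting (r2>0.9), with 95% CI.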

[2] = test system: HCC1806; test: Antiproliferative activity against ER, PR, HER2-deficient human HCC1806 cells as growth inhibition after 48 hrs by MTT assay; format: functional, cell-based; settings: HCC1806, 48 h; in short: as §1
[3] = test system: MCF7; test: Antiproliferative activity against human MCF7 cells expressing ER and BRCA2 assessed as growth inhibition after 72 hrs by MTT assay; format: functional, cell-based; settings: MCF7, 72 h; in short: as §1
[4] = test system: HCC1954; test: Antiproliferative activity against human HCC1954 cells expressing HER2 assessed as growth inhibition after 48 hrs by MTT assay; format: functional, cell-based; settings: HCC1954, 48 h; in short: as §1
[5] = test system: HCC1806; test: Antiproliferative activity against ER, PR, HER2-deficient human HCC1806 cells as growth inhibition after 96 hrs by MTT assay; format: functional, cell-based; settings: HCC1806, 96 h; in short: as §1
[6] = test system: HCC1954; test: Antiproliferative activity against human HCC1954 cells expressing HER2 assessed as growth inhibition after 24 hrs by MTT assay; format: functional, cell-based; settings: HCC1954, 24 h; in short: as §1
[7] = test system: HCC1954; test: Antiproliferative activity against human HCC1954 cells expressing HER2 assessed as growth inhibition after 72 hrs by MTT assay; format: functional, cell-based; settings: HCC1954, 72 h; in short: as §1
[8] = test system: HCC1954; test: Antiproliferative activity against human HCC1954 cells expressing HER2 assessed as growth inhibition after 96 hrs by MTT assay; format: functional, cell-based; settings: HCC1954, 96 h; in short: as §1
[9] = test system: MCF7; test: Antiproliferative activity against human MCF7 cells expressing ER and BRCA2 assessed as growth inhibition after 96 hrs by MTT assay; format: functional, cell-based; settings: MCF7, 96 h; in short: as §1
[10] = test system: MCF7; test: Antiproliferative activity against human MCF7 cells expressing ER and BRCA2 assessed as growth inhibition after 24 hrs by MTT assay; format: functional, cell-based; settings: MCF7, 24 h; in short: as §1
[11] = test system: HCC1806; test: Antiproliferative activity against ER, PR, HER2-deficient human HCC1806 cells as growth inhibition after 72 hrs by MTT assay; format: functional, cell-based; settings: HCC1806, 72 h; in short: as §1
[12] = test system: MCF7; test: Antiproliferative activity against human MCF7 cells expressing ER and BRCA2 assessed as growth inhibition after 48 hrs by MTT assay; format: functional, cell-based; settings: MCF7, 48 h; in short: as §1
[13] = test system: HCC1806; test: Cell cycle arrest in ER, PR, HER2-deficient human HCC1806 cells as accumulation at G2/M phase at IC50 after 48 hrs by propidium staining-based FACS analysis; format: functional
In short: (§2)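 2x10^6 cells were attached overnight, then exposed to IC50 for 48 h (DMSO 0.1%). They were fixed in ice-cold 70% ethanol for 30 min in the dark, PBS-washed and stained with PI/RNase for 15 min at RT. Flow cytometry used 488 nm excitation and a 585/42 filter. Sub-G0, G0/G1, S and G2/M fractions were reported as mean ± SD (n≥5).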

[14] = test system: HCC1806; test: Cell cycle arrest in ER, PR, HER2-deficient human HCC1806 cells as accumulation at S phase at IC50 after 48 hrs by propidium staining-based FACS analysis; format: functional; in short: as §2
[15] = test system: HCC1806; test: Induction of apoptosis in triple negative ER, PR, HER2-deficient human HCC1806 cells assessed as increase of late apoptotic/nectrotic cells at IC50 after 48 hrs by Annexin V/propidium iodide staining-based flow cytometry relative to control; format: functional, cell-based
In short: (§3)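 2x10^6 cells were attached overnight, then given IC50 for 48 h (DMSO 0.1%). PBS-washed cells were stained with Annexin V-FITC and PI in binding buffer for 15 min at 4 °C in the dark. Flow cytometry used 488 nm excitation. Cells were gated as viable, apoptotic, late apoptotic/necrotic or necrotic, reported as mean ± SD (n≥5).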

[16] = test system: MCF7; test: Induction of apoptosis in human MCF7 cells expressing ER and BRCA2 assessed as increase of necrotic cells at IC50 after 48 hrs by Annexin V/propidium iodide staining-based flow cytometry relative to control; format: functional, cell-based; in short: as §3
[17] = test system: MCF7; test: Cytotoxicity against human MCF7 cells expressing ER and BRCA2 assessed as reduction of survival factor at IC50 incubated for 48 hrs measured after 12 days by crystal violet staining-based clonogenic assay; format: functional, cell-based
[18] = test system: MCF7; test: Cell cycle arrest in human MCF7 cells expressing ER and BRCA2 assessed as decrease in accumulation at G0/G1 phase at IC50 after 48 hrs by propidium staining-based FACS analysis; format: functional; in short: as §2
[19] = test system: MCF7; test: Induction of DNA strand break in human MCF7 cells expressing ER and BRCA2 at 3 x IC50 after 48 hrs by alkaline comet assay; format: functional, cell-based
In short: (§4)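 5x10^5 cells got IC50 or 3x IC50 for 48 h (DMSO 0.1%); H2O2-treated cells served as positive control. Cells in 1% low-melt agarose went onto slides precoated with normal-melt agarose. Slides were lysed overnight in alkaline buffer (2.5 M NaCl, EDTA, Tris, DMSO, Triton X-100). Electrophoresis ran in 300 mM NaOH/1 mM EDTA (pH>13) at 25 V for 15 min. Slides were neutralized in Tris pH 7.4 and stained with 25 µg/mL ethidium bromide for fluorescence microscopy.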

[20] = test system: MCF7; test: Induction of DNA strand break in human MCF7 cells expressing ER and BRCA2 at IC50 after 48 hrs by alkaline comet assay; format: functional, cell-based; in short: as §4
[21] = test system: HCC1806; test: Induction of apoptosis in triple negative ER, PR, HER2-deficient human HCC1806 cells assessed as decrease of viable cells at IC50 after 48 hrs by Annexin V/propidium iodide staining-based flow cytometry relative to control; format: functional; in short: as §3
[22] = test system: HCC1806; test: Induction of DNA strand break in ER, PR, HER2-deficient human HCC1806 cells at IC50 after 48 hrs by alkaline comet assay; format: functional, cell-based; in short: as §4
[23] = test system: MCF7; test: Induction of apoptosis in human MCF7 cells expressing ER and BRCA2 assessed as decrease in viable cells at IC50 after 48 hrs by Annexin V/propidium iodide staining-based flow cytometry relative to control; format: functional; in short: as §3
[24] = test system: HCC1806; test: Induction of apoptosis in triple negative ER, PR, HER2-deficient human HCC1806 cells assessed as increase of necrotic cells at IC50 after 48 hrs by Annexin V/propidium iodide staining-based flow cytometry relative to control; format: functional, cell-based; in short: as §3
[25] = test system: HCC1806; test: Cell cycle arrest in ER, PR, HER2-deficient human HCC1806 cells as blockade at G0/G1 phase at IC50 after 48 hrs by propidium staining-based FACS analysis; format: functional; in short: as §2
[26] = test system: HCC1806; test: Cytotoxicity against ER, PR, HER2-deficient human HCC1806 cells as reduction of total protein content at IC50 incubated for 48 hrs by SRB assay relative to control; format: functional; design: scale not given: the % may be the effect or the level left
[27] = test system: MCF7; test: Cell cycle arrest in human MCF7 cells expressing ER and BRCA2 assessed as blockade at G2/M phase at IC50 after 48 hrs by propidium staining-based FACS analysis; format: functional; in short: as §2
[28] = test system: HCC1806; test: Induction of DNA strand break in ER, PR, HER2-deficient human HCC1806 cells at 3 x IC50 after 48 hrs by alkaline comet assay; format: functional, cell-based; in short: as §4
[29] = test system: MCF7; test: Cytotoxicity against human MCF7 cells expressing ER and BRCA2 assessed as reduction of total protein content at IC50 after 48 hrs by SRB assay relative to control; format: functional; design: scale not given: the % may be the effect or the level left
[30] = test system: MCF7; test: Cell cycle arrest in human MCF7 cells expressing ER and BRCA2 assessed as increase in accumulation at S phase at IC50 after 48 hrs by propidium staining-based FACS analysis; format: functional; in short: as §2
[31] = test system: MCF7; test: Induction of apoptosis in human MCF7 cells expressing ER and BRCA2 assessed as increase of late apoptotic/nectrotic cells at IC50 after 48 hrs by Annexin V/propidium iodide staining-based flow cytometry relative to control; format: functional, cell-based; in short: as §3
[32] = test system: HCC1806; test: Cytotoxicity against ER, PR, HER2-deficient human HCC1806 cells as reduction of survival factor at IC50 incubated for 48 hrs measured after 12 days by crystal violet staining-based clonogenic assay; format: functional
[33] = test system: MCF7; test: Induction of apoptosis in human MCF7 cells expressing ER and BRCA2 assessed as increase in p53 expression at IC50 after 48 hrs by Western blotting analysis relative to control; format: functional, cell-based
In short: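 Cells were treated with IC50 for 48 h and lysed on ice in RIPA with protease inhibitors, then sonicated and centrifuged. Protein was quantified by BCA and separated on 10% SDS-PAGE, then transferred and blocked with 4% BSA/TBS-T. Blots were probed overnight at 4 °C with anti-p53 (DO7) and actin, then anti-mouse secondary. ECF fluorescence was scanned and quantified.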

[34] = test system: HCC1806; test: Induction of apoptosis in triple negative ER, PR, HER2-deficient human HCC1806 cells assessed as reduction of long term cell survival at IC50 after 48 hrs by clonogenic assay relative to control
[35] = test system: MCF7; test: Induction of apoptosis in human MCF7 cells expressing ER and BRCA2 assessed as increase in Bax/Bcl2 expression ratio at IC50 after 48 hrs by flow cytometry relative to control
[36] = test system: HCC1806; test: Cell cycle arrest in ER, PR, HER2-deficient human HCC1806 cells as accumulation at pre-G0 phase phase at IC50 after 48 hrs by propidium staining-based FACS analysis; format: functional; in short: as §2
[37] = test system: MCF7; test: Induction of apoptosis in human MCF7 cells expressing ER and BRCA2 assessed as early apoptotic cells at IC50 after 48 hrs by Annexin V/propidium iodide staining-based flow cytometry relative to control; format: functional, cell-based; in short: as §3
[38] = test system: HCC1806; test: Cell cycle arrest in ER, PR, HER2-deficient human HCC1806 cells as decrease in accumulation at G0/G1 phase at IC50 after 48 hrs by propidium staining-based FACS analysis; format: functional; in short: as §2
[39] = test system: HCC1806; test: Induction of apoptosis in ER, PR, HER2-deficient human HCC1806 cells as increase in Bax/Bcl2 expression ratio at IC50 after 48 hrs by flow cytometry relative to control

Structure (SMILES)	IC50 [1]	IC50 [2]	IC50 [3]	IC50 [4]	IC50 [5]	IC50 [6]	IC50 [7]	IC50 [8]	IC50 [9]	IC50 [10]	IC50 [11]	IC50 [12]	Activity [14]	Activity [15]	Activity [16]	Activity [17]	Activity [18]	Activity [19]	Activity [20]	Activity [21]	also measured
Cc1c(CO)c(CO)c2n1[C@H](c1ccccc1)SC2(C)C	> 100 µM	41.7 µM	> 100 µM	69 µM	21.3 µM	99.5 µM	55.9 µM	33.5 µM	> 100 µM	> 100 µM	26.9 µM	> 100 µM									
COc1ccc([C@H]2SCc3c(CO)c(CO)c(C)n32)cc1	89 µM	28 µM	32.7 µM	84.4 µM	12.3 µM	> 100 µM	56.1 µM	19.2 µM	6.6 µM	> 100 µM	19.4 µM	46.9 µM									
Cc1c(CO)c(CO)c2n1[C@H](c1ccccc1)SC2	> 100 µM	63.1 µM		56.8 µM	28.7 µM	> 100 µM	14.8 µM	11.8 µM			78.5 µM										
Cc1c(CO)c(CO)c2n1[C@@H](c1ccccc1)SC2	> 100 µM	81.4 µM		27 µM	13.9 µM	98.2 µM	26.2 µM	24.9 µM			51.3 µM		inactive	Active	Active	Active	Active	Active	Active	60%	Activity [13]: inactive; Activity [22]: Active; Activity [23]: 55%; Activity [24]: Active; Activity [25]: Active; Activity [26]: 50%; Activity [27]: Active; Activity [28]: Active; Activity [29]: 50%; Activity [30]: Active; Activity [31]: Active; Activity [32]: <2%
Cc1c(CO)c(CO)c2n1[C@@H](c1ccc(O)cc1)SC2	80.3 µM	26.4 µM	53.9 µM	65.6 µM	5.4 µM	> 100 µM	46.6 µM	27.4 µM	29.5 µM	> 100 µM	11.9 µM	86.2 µM	Active	Active	Active	Active	Active	Active	Active	Active	Activity [33]: Active; Activity [34]: 1.4%; Activity [35]: Active; Activity [22]: Active; Activity [23]: 21.4%; Activity [24]: Active; Activity [26]: 50%; Activity [36]: Active; Activity [27]: inactive; Activity [37]: Active; Activity [28]: Active; Activity [29]: 15.4%; Activity [30]: Active; Activity [31]: Active; Activity [38]: Active; Activity [32]: <2%; Activity [39]: Active
